# Assay results collected from several papers.
# Protocols differ between the studies behind these lines.
# Cell line: MDA-MB-231
# Read-out: cell growth or viability
Structure (SMILES),assay,setting,IC50
CCCNC(=S)N/N=C/c1cccc2cc3ccccc3nc12,MTT,48 h,> 50 µM
C[C@H]1[C@H](C)CC[C@]2(C)CC[C@]3(C)C(=CC(=O)[C@@H]4[C@@]5(C)CC[C@@H](O)[C@](C)(C(=O)NCc6cn(-c7cccc(Br)c7)nn6)[C@@H]5CC[C@]43C)[C@H]12,MTT,24 h,61.5 µM
O=[N+]([O-])c1ccc(NC(=S)N/N=C/c2cccc3cc4ccccc4nc23)cc1,MTT,48 h,> 50 µM
CC(=O)O[C@@]12CO[C@@H]1C[C@H](O)[C@@]1(C)C(=O)[C@H](O)C3=C(C)[C@@H](OC(=O)[C@H](O)[C@@H](NC(=O)OC(C)(C)C)c4ccccc4)C[C@@](O)([C@@H](OC(=O)c4ccccc4)[C@H]21)C3(C)C,MTT,24 h,> 50 mg/L
Cc1ccc(S(=O)(=O)n2cc(/C=N/NC(=O)c3ccc([N+](=O)[O-])cc3)c3ccccc32)cc1,MTT,48 h,38.6 µM
O=C1Nc2ccccc2/C1=N/N=C/c1cccc([N+](=O)[O-])c1,MTT,48 h,21.1 mg/L
Cc1sc2c(c1C)C(c1ccc(Cl)cc1)=N[C@@H](CC(=O)NCCCCNC(=O)COc1cccc3c1C(=O)N(C1CCC(=O)NC1=O)C3=O)c1nnc(C)n1-2 (stereo partly drawn),CCK-8,72 h,1.14 µM
COc1ccc(NC(=S)N/N=C/c2cccc3cc4ccccc4nc23)cc1,MTT,48 h,> 50 µM
Cc1ccc(S(=O)(=O)n2cc(/C=N/NC(=O)c3ccccc3C)c3ccccc32)cc1,MTT,48 h,27.2 µM
O=C(Nc1ccccc1)Nc1ccc(Oc2nc3ccccc3n3cnnc23)cc1,MTT,24 h,> 68 µM
Nc1nc2cc(CC[C@H]3C[C@@H](n4ccc5c(N)ncnc54)[C@H](O)[C@@H]3O)ccc2cc1Br,CCK-8,72 h,> 100 µM
Cc1ccc(S(=O)(=O)n2cc(/C=N/NC(=O)c3ccc(C(F)(F)F)cc3)c3ccccc32)cc1,MTT,48 h,19.2 µM
CC(C)=CCc1ncc(/C=C2\NC(=O)[C@H](C(C)C)NC2=O)[nH]1,SRB,,> 15 µM
COc1cc([C@@H]2c3cc4c(cc3[C@@H](O[C@@H]3O[C@@H]5CO[C@@H](C)O[C@H]5[C@H](O)[C@H]3O)[C@H]3COC(=O)[C@H]23)OCO4)cc(OC)c1O,SRB,72 h,3.3 µM
Cc1cc(NS(=O)(=O)c2ccc(NC(=O)/C(C#N)=C/c3cccnc3)cc2)no1,MTT,48 h,184 µM
C[C@H]1[C@H](C)CC[C@]2(C)CC[C@]3(C)C(=CC(=O)[C@@H]4[C@@]5(C)CC[C@@H](O)[C@](C)(C(=O)NCc6cn(-c7ccccc7)nn6)[C@@H]5CC[C@]43C)[C@H]12,MTT,24 h,103 µM
COc1cccc2c1C(=O)c1c(O)c3c(c(O)c1C2=O)C[C@@](O)(C(=O)CO)C[C@@H]3O[C@H]1C[C@H](N)[C@H](O)[C@H](C)O1,MTT,24 h,6.08 µM
CCCc1cc2cc(-n3nc(C)c4c3CC(C)(C)CC4=O)cc(N3CCC(O)CC3)c2c(=O)[nH]1,MTS,,3.82 µM
